pKi: −log10 of the molar value.
Legend:
Format in all cases: cell-based
Adenosine receptor A2a [1] = target: T1, Adenosine receptor A2a (Homo sapiens, UniProt P29274); assay: Displacement of [3]ZM241385 from human adenosine A2A receptor expressed in HeLa cells at 1 uM
Outline: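 At 1 µM test compound: 10 µg membranes, 3 nM [3H]ZM241385, 30 min at 25 °C in Tris/EDTA/MgCl2/adenosine deaminase buffer, pH 7.4. Nonspecific binding from 50 µM NECA. Output is % displacement of specific binding, based on total and nonspecific dpm.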

[2] = target: T2, Adenosine receptor A1 (Homo sapiens) (UniProt P30542); assay: Displacement of [3]DPCPX from human adenosine A1 receptor expressed in CHO cells at 1 uM
T2 sequence (whole entry): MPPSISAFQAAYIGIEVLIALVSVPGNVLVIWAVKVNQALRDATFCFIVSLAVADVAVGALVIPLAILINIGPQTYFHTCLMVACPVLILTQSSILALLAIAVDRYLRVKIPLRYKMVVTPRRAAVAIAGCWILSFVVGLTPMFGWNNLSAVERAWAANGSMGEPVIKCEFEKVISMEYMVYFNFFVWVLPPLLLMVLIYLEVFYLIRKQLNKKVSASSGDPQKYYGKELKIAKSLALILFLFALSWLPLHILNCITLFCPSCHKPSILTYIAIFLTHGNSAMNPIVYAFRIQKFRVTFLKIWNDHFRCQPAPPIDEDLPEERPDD
Outline: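 Single-point competition at 1 µM test compound: 15 µg membranes, 2 nM [3H]DPCPX, 60 min at 25 °C, Hepes/NaCl/MgCl2/adenosine deaminase buffer pH 7.4. 10 µM (R)-PIA for nonspecific binding. % displacement = (total binding − dpm)×100/(total − nonspecific).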

[3] = target: T3, Adenosine receptor A2b (Homo sapiens) (UniProt P29275); assay: Displacement of [3]DPCPX from human adenosine A2B receptor expressed in HEK293 cells at 1 uM
T3 sequence (whole entry): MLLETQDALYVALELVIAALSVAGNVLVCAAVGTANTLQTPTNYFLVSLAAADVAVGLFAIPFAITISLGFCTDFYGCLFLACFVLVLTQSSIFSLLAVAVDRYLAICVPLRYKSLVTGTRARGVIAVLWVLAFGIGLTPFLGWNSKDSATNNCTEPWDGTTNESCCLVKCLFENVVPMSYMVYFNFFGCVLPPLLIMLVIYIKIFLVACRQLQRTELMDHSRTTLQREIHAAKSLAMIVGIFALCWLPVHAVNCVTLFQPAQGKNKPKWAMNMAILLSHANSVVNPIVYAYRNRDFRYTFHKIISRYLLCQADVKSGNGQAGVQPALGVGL
Outline: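 At 1 µM test compound: 18 µg membranes, 35 nM [3H]DPCPX, 30 min at 25 °C, Tris/EDTA/MgCl2/benzamidine/adenosine deaminase buffer pH 6.5. Nonspecific binding from 400 µM NECA. Value expressed as % displacement of specific binding, calculated from total, nonspecific and competed dpm.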

[4] = target: T4, Adenosine receptor A3 (Homo sapiens) (UniProt P0DMS8); assay: Displacement of [3]NECA from human adenosine A3 receptor expressed in HeLa cells at 1 uM
T4 sequence (whole entry): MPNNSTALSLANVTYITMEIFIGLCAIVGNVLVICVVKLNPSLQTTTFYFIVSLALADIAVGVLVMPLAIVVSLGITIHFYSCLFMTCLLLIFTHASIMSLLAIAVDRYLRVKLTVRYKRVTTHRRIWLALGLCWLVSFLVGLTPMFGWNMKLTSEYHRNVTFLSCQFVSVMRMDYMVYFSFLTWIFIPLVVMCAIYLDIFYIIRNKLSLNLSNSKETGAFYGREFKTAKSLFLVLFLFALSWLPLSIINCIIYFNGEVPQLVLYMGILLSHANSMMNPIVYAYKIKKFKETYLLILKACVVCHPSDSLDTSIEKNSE
Outline: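 At 1 µM test compound, 90 µg membranes were incubated with 30 nM [3H]NECA for 180 min at 25 °C in Tris/EDTA/5 mM MgCl2/adenosine deaminase buffer, pH 7.4. Nonspecific binding with 100 µM (R)-PIA. Result given as % displacement of specific binding.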

Adenosine receptor A2b = target: T5, Adenosine receptor A2b (Homo sapiens, UniProt P29275); assay: Displacement of [3]DPCPX from human adenosine A2B receptor expressed in HEK293 cells
T5 sequence (P29275 whole entry): T3 sequence (whole entry)
Outline: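 Membranes (18 µg) incubated 30 min at 25 °C with 35 nM [3H]DPCPX in 50 mM Tris-HCl, 1 mM EDTA, 10 mM MgCl2, 0.1 mM benzamidine, 2 U/mL adenosine deaminase, pH 6.5, plus six concentrations (0.1 nM–1 µM). Nonspecific binding defined with 400 µM NECA. GF/B filtration, six washes with Tris pH 6.5. Ki via Cheng–Prusoff.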

Adenosine receptor A2a [5] = target: T1, Adenosine receptor A2a; assay: Displacement of [3]ZM241385 from human adenosine A2A receptor expressed in HeLa cells
Outline: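 10 µg membranes, 3 nM [3H]ZM241385, 30 min at 25 °C in 50 mM Tris-HCl, 1 mM EDTA, 10 mM MgCl2, 2 U/mL adenosine deaminase, pH 7.4. Six test concentrations (0.1 nM–1 µM). Nonspecific binding from 50 µM NECA. GF/C filtration, four ice-cold washes, scintillation counting. Ki via Cheng–Prusoff.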

Adenosine receptor A1 = target: T6, Adenosine receptor A1 (Homo sapiens, UniProt P30542); assay: Displacement of [3]DPCPX from human adenosine A1 receptor expressed in CHO cells
T6 sequence (P30542 whole entry): T2 sequence (whole entry)
Outline: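 Membranes (15 µg) incubated 60 min at 25 °C with 2 nM [3H]DPCPX in 20 mM Hepes, 100 mM NaCl, 10 mM MgCl2, 2 U/mL adenosine deaminase, pH 7.4, plus 6 test concentrations (0.1 nM–1 µM). Nonspecific binding defined with 10 µM (R)-PIA. Filtration on GF/C, 4 ice-cold washes, scintillation counting. Ki from IC50 via Cheng–Prusoff.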

Adenosine receptor A3 = target: T7, Adenosine receptor A3 (Homo sapiens, UniProt P0DMS8); assay: Displacement of [3]NECA from human adenosine A3 receptor expressed in HeLa cells
T7 sequence (P0DMS8 whole entry): T4 sequence (whole entry)
Outline: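 90 µg membranes, 30 nM [3H]NECA, 180 min at 25 °C in 50 mM Tris-HCl, 1 mM EDTA, 5 mM MgCl2, 2 U/mL adenosine deaminase, pH 7.4. Test compound at six concentrations (0.1 nM–1 µM). Nonspecific binding with 100 µM (R)-PIA. GF/B filtration, six washes, scintillation counting. Ki = IC50/(1 + C/KD).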

T1 sequence (P29274 whole entry): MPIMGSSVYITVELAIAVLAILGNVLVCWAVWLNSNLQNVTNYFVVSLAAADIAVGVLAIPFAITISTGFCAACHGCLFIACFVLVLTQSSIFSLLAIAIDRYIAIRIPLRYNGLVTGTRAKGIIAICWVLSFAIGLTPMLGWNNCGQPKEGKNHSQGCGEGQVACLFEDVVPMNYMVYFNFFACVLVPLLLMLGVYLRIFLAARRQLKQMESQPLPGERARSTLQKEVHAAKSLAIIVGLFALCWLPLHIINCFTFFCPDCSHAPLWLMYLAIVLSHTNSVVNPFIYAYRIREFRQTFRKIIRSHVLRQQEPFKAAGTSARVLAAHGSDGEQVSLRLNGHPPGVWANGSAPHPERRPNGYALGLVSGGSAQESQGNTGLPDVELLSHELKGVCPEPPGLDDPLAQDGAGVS

Row | inhibition (Adenosine receptor A2a [1]) | inhibition [2] | inhibition [3] | inhibition [4] | pKi (Adenosine receptor A2b) | pKi (Adenosine receptor A2a [5]) | pKi (Adenosine receptor A1) | pKi (Adenosine receptor A3) | SMILES
1 | 7% | 12.3% | 4% | 26.7% | – | – | – | – | c1coc(-c2nc3c(N4CCNCC4)nc4ccccc4n3n2)c1
2 | – | – | – | 57.3% | 5.76 | 6.31 | 7.48 | – | c1coc(CNc2nc3ccccc3n3nc(-c4ccco4)nc23)c1
3 | 8% | 55.1% | 3% | – | – | – | – | 7.18 | c1coc(COc2nc3ccccc3n3nc(-c4ccco4)nc23)c1
4 | – | – | – | – | 6.84 | 6.24 | 6.27 | 6.17 | c1coc(-c2nc3c(OCc4ccoc4)nc4ccccc4n3n2)c1
5 | 20% | – | 22% | 55.3% | – | – | 6.24 | – | COC(CNc1nc2ccccc2n2nc(-c3ccco3)nc12)OC
6 | 57% | – | 34% | 43% | – | – | 6.85 | – | NCC(O)CNc1nc2ccccc2n2nc(-c3ccco3)nc12 (centres undefined)
7 | – | – | – | 82% | 6.37 | 6.43 | 7.13 | – | COCCCNc1nc2ccccc2n2nc(-c3ccco3)nc12
8 | – | – | – | 10.4% | 5.62 | 6.40 | 6.87 | – | CCN(CC)c1nc2ccccc2n2nc(-c3ccco3)nc12
9 | – | – | 49% | 71.7% | – | 7.19 | 7.34 | – | c1ccc(Nc2nc3ccccc3n3nc(-c4ccco4)nc23)cc1
10 | – | – | 46% | 51.7% | – | 6.96 | 7.23 | – | OCCN(CCO)c1nc2ccccc2n2nc(-c3ccco3)nc12
11 | – | – | 46% | – | – | 7.29 | 7.03 | 6.43 | c1ccc(CCNc2nc3ccccc3n3nc(-c4ccco4)nc23)cc1
12 | 38% | 13.8% | 3% | – | – | – | – | 5.81 | c1ccc(COc2nc3ccccc3n3nc(-c4ccco4)nc23)cc1
13 | – | – | 28% | 57.4% | – | 6.40 | 6.48 | – | COc1nc2ccccc2n2nc(-c3ccco3)nc12
14 | 12% | 24.5% | 3% | 24% | – | – | – | – | OCCN1CCN(c2nc3ccccc3n3nc(-c4ccco4)nc23)CC1
15 | – | – | 32% | – | – | 5.51 | 6.52 | 6.36 | COCCNc1nc2ccccc2n2nc(-c3ccco3)nc12
16 | 10% | – | 21% | 52% | – | – | 7.30 | – | O=C(Nc1nc2ccccc2n2nc(-c3ccco3)nc12)c1cccs1
17 | – | – | – | – | 7.88 | 7.95 | 8.25 | 6.48 | Nc1nc2ccccc2n2nc(-c3ccco3)nc12
18 | 38% | – | 34% | 69% | – | – | 5.43 | – | CCOc1nc2ccccc2n2nc(-c3ccco3)nc12
19 | – | – | – | – | 5.60 | 6.40 | 6.70 | 6.60 | O=C(Nc1nc2ccccc2n2nc(-c3ccco3)nc12)c1ccco1
20 | – | – | – | – | 6.60 | 6.70 | 6.95 | 6.60 | CC(=O)Nc1nc2ccccc2n2nc(-c3ccco3)nc12
21 | – | – | – | – | 6.91 | 7.20 | 8.50 | 7.52 | OCCNc1nc2ccccc2n2nc(-c3ccco3)nc12
22 | – | – | 24% | 32.6% | – | 6.52 | 6.99 | – | c1ccc(CNc2nc3ccccc3n3nc(-c4ccco4)nc23)cc1
23 | – | – | – | – | 6.60 | 6.80 | 7.20 | 7.00 | O=C(Cc1ccccc1)Nc1nc2ccccc2n2nc(-c3ccco3)nc12
24 | – | – | – | – | 6.30 | 7.20 | 7.90 | 6.90 | O=C(CCc1ccccc1)Nc1nc2ccccc2n2nc(-c3ccco3)nc12
25 | – | 31.1% | 17% | 50.7% | – | 6.51 | – | – | CN(C)c1nc2ccccc2n2nc(-c3ccco3)nc12
26 | – | – | – | – | 7.17 | 7.32 | 8.40 | 7.64 | CC(O)CNc1nc2ccccc2n2nc(-c3ccco3)nc12 (centres undefined)

— ChEMBL document CHEMBL1143971, “Synthesis, adenosine receptor binding and 3D-QSAR of 4-substituted 2-(2'-furyl)-1,2,4-triazolo[1,5-a]quinoxalines” (Bioorg Med Chem, 2008)
